{"source": "paper PMC3558988", "about": "(Journal of Chemotherapy (Florence, Italy), 2013)", "key": {"[1]": {"test_system": "CA-MRSA", "assay": "Neutropenic murine thigh infection model, single-dose response", "assay_type": "in vivo, Staphylococcus aureus", "conditions": "24 hours"}, "[2]": {"assay": "Pharmacokinetics after single oral doses in MSSA-infected neutropenic mice", "assay_type": "in vivo", "conditions": "for fAUC0–24: free drug"}, "[3]": {"assay": "Plasma protein-binding by ultrafiltration", "assay_type": "in vitro ADME", "conditions": "mouse plasma, 0·1 to 2 μg/ml"}, "[4]": {"conditions": "cited from earlier work"}, "[5]": {"test_system": "three strains of S. aureus", "assay": "MIC summary over the three test strains", "assay_type": "cell-based, Staphylococcus aureus", "procedure,_shortened": "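Broth microdilution MICs per CLSI guidelines, run in triplicate, for the test compound and a panel of comparator antimicrobials including linezolid. Tested against the three S. aureus isolates used in the study (one MSSA, one CA-MRSA, one HA-MRSA).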"}, "[6]": {"test_system": "MSSA ATCC 29213", "assay": "Neutropenic murine thigh infection model, efficacy and pharmacodynamics", "assay_type": "in vivo, Staphylococcus aureus", "conditions": "oral, neutropenic mice, 24 hours"}, "[7]": {"test_system": "CA-MRSA (No. 32, CDC type USA300, PVL-positive)", "assay": "MIC by broth microdilution", "assay_type": "cell-based", "conditions": "Staphylococcus aureus"}}, "data": [{"smiles": "CC(=O)NC[C@H]1CN(c2ccc(N3CCOCC3)c(F)c2)C(=O)O1", "note": "[Linezolid]", "values": [{"measurement": "effect on bacterial growth", "setting": "[1]; 10 and 40 mg/kg single oral dose", "result": "some suppression of growth"}, {"measurement": "doses required to achieve consistent reductions in CFU", "setting": "[1]; single oral dose", "result": "≥ 100", "unit": "mg/kg"}]}, {"smiles": "Cc1c(CN(C)C(=O)/C=C/c2cnc3c(c2)CCC(=O)N3)oc2ccccc12", "note": "[AFN-1252]", "values": [{"measurement": "fAUC0–24", "setting": "[2]; 5 mg/kg single oral dose", "result": 113, "unit": "ng·h/mL"}, {"measurement": "fAUC0–24", "setting": "[2]; 10 mg/kg single oral dose", "result": 141, "unit": "ng·h/mL"}, {"measurement": "fAUC0–24", "setting": "[2]; 30 mg/kg single oral dose", "result": 160, "unit": "ng·h/mL"}, {"measurement": "fAUC0–24", "setting": "[2]; 100 mg/kg single oral dose", "result": 285, "unit": "ng·h/mL"}, {"measurement": "PK profile (dose proportionality of fAUC, fCmax, Tmax)", "setting": "[2]; single oral doses 2·5-100 mg/kg", "result": "non-linear exposures"}, {"measurement": "concentration dependence of protein binding", "setting": "[3]", "result": "no concentration-dependent binding"}, {"measurement": "permeability", "setting": "[4]; BCS", "result": "high"}, {"measurement": "Biopharmaceutics Classification System class", "setting": "[4]", "result": "Class 2"}, {"measurement": "dose giving marked reduction in bacterial count relative to time 0", "setting": "[1]; single oral dose", "result": "≥ 10", "unit": "mg/kg"}, {"measurement": "level of activity (MIC) greater than linezolid", "setting": "[5]", "result": "at least 500 fold"}, {"measurement": "level of activity (MIC) greater than other antibacterials tested", "setting": "[5]", "result": "at least 32 fold"}, {"measurement": "doses giving reductions in total bacterial count of 1 log and greater compared to time 0", "setting": "[6]; MSSA", "result": "≥ 20", "unit": "mg/kg"}, {"measurement": "dose at which reduction in MSSA growth rate began", "setting": "[6]", "result": 5, "unit": "mg/kg"}]}, {"smiles": "CC[C@H]1OC(=O)[C@H](C)[C@@H](O[C@H]2C[C@@](C)(OC)[C@@H](O)[C@H](C)O2)[C@H](C)[C@@H](O[C@@H]2O[C@H](C)C[C@H](N(C)C)[C@H]2O)[C@](C)(O)C[C@@H](C)C(=O)[C@H](C)[C@@H](O)[C@]1(C)O", "note": "[Erythromycin]", "values": [{"measurement": "MIC", "setting": "[7]", "result": "> 32", "unit": "µg/mL"}]}, {"smiles": "CCC[C@@H]1C[C@@H](C(=O)N[C@@H]([C@H]2O[C@H](SC)[C@H](O)[C@@H](O)[C@H]2O)[C@H](C)Cl)N(C)C1", "note": "[Clindamycin]", "values": [{"measurement": "MIC", "setting": "[7]", "result": "> 16", "unit": "µg/mL"}]}]}
